pEC50, pIC50: −log10 of the molar value.
Tests used:
[1] = system: Respiratory syncytial virus; assay: Antiviral activity against RSV Long in human HeLa cells assessed as protection against virus-induced cytopathicity; format: functional, organism-based
Procedure, shortened: (§1)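 Confluent cell monolayers inoculated with 100 CCID₅₀ virus. After 1-2 h adsorption, residual virus removed and cultures incubated with varying compound concentrations. Cytopathicity scored once it reached completion in untreated infected controls. EC₅₀ = dose reducing virus-induced cytopathogenicity by 50%.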

[2] = system: Vesicular stomatitis virus; assay: Antiviral activity against VSV in human HeLa cells assessed as protection against virus-induced cytopathicity; format: functional, organism-based
[3] = system: Human immunodeficiency virus 1; assay: Antiviral activity against HIV1 3B in human CEM cells assessed as protection against virus-induced cytopathicity after 4 days; format: functional, organism-based; conditions: Human immunodeficiency virus 1, 3B, CCRF-CEM, 96 h
Procedure, shortened: (§2)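 CEM cells (~3 × 10⁵ cells/mL) infected with ~100 CCID₅₀ per mL of HIV-1 (IIIB) or HIV-2 (ROD), then seeded into wells containing compound dilutions. After 4 days at 37 °C, syncytium (giant cell) formation was examined microscopically. EC₅₀ = concentration protecting CEM cells from HIV cytopathicity by 50%.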

[4] = system: Human immunodeficiency virus 2; assay: Antiviral activity against HIV2 ROD in human CEM cells assessed as protection against virus-induced cytopathicity after 4 days; format: functional, organism-based; conditions: Human immunodeficiency virus 2, ROD, CCRF-CEM, 96 h; procedure, shortened: as §2
L1210 = assay: Antiproliferative activity against mouse L1210 cells after 2 days; format: cell-based; conditions: L1210, 48 h
Procedure, shortened: (§3)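 Cells seeded at 5 × 10⁴ to 7.5 × 10⁴ cells/200 µL with or without serial compound dilutions; incubated at 37 °C for 2 days (L1210) or 3 days (Molt4/C8, CEM). Cell numbers counted with a Coulter counter. CC₅₀ = concentration reducing proliferation by 50% versus untreated controls, read from plots of cell number (% of control) against concentration. Means of at least two independent experiments.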

[5] = Antiproliferative activity against human Molt4/C8 cells after 3 days; format: cell-based; conditions: MOLT-4, 72 h; procedure, shortened: as §3
CCRF-CEM = assay: Antiproliferative activity against human CEM cells after 3 days; format: cell-based; conditions: 72 h; procedure, shortened: as §3
[6] = system: Human immunodeficiency virus 1; assay: Antiviral activity against HIV1 with reverse transcriptase L100I mutation in human CEM cells assessed as protection against virus-induced cytopathicity; format: functional, organism-based; conditions: Human immunodeficiency virus 1, CCRF-CEM
Procedure, shortened: (§4)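 CEM cells (~3 × 10⁵ cells/mL) were infected with ~100 CCID₅₀ virus per mL and seeded with serial compound dilutions. After 4 days at 37 °C, syncytium (giant cell) formation was scored microscopically. EC₅₀ is the concentration giving 50% protection against virus cytopathicity.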

[7] = system: Human immunodeficiency virus 1; assay: Antiviral activity against HIV1 with reverse transcriptase K103N mutation in human CEM cells assessed as protection against virus-induced cytopathicity; format: functional, organism-based; conditions: Human immunodeficiency virus 1, CCRF-CEM; procedure, shortened: as §4
[8] = system: Human immunodeficiency virus 1; assay: Antiviral activity against HIV1 with reverse transcriptase Y181C mutation in human CEM cells assessed as protection against virus-induced cytopathicity; format: functional, organism-based; conditions: Human immunodeficiency virus 1, CCRF-CEM; procedure, shortened: as §4
[9] = system: Human immunodeficiency virus 1; assay: Antiviral activity against HIV1 with reverse transcriptase Y181I mutation in human CEM cells assessed as protection against virus-induced cytopathicity; format: functional, organism-based; conditions: Human immunodeficiency virus 1, CCRF-CEM; procedure, shortened: as §4
[10] = system: Human immunodeficiency virus 1; assay: Antiviral activity against HIV1 with reverse transcriptase Y188L mutation in human CEM cells assessed as protection against virus-induced cytopathicity; format: functional, organism-based; conditions: Human immunodeficiency virus 1, CCRF-CEM; procedure, shortened: as §4
[11] = biological target: Human immunodeficiency virus type 1 reverse transcriptase (Human immunodeficiency virus 1, UniProt Q72547); assay: Inhibition of HIV1 reverse transcriptase p66/p51; conditions: read-out: IC50
[12] = biological target: Human immunodeficiency virus type 1 reverse transcriptase (Human immunodeficiency virus 1, UniProt Q72547, L100I); assay: Inhibition of HIV1 reverse transcriptase p66/p51 L100I mutant; conditions: read-out: IC50
Procedure, shortened: (§5)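 Substrate was 0.5 µg poly(rA)/oligo(dT) 10:1 (0.3 µM 3′-OH ends) with 10 µM [³H]dTTP, at 37 °C. Acid-precipitable radioactivity was counted on GF/C filters after TCA washes.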

[13] = biological target: Human immunodeficiency virus type 1 reverse transcriptase (Human immunodeficiency virus 1, UniProt Q72547, K103N); assay: Inhibition of HIV1 reverse transcriptase p66/p51 K103N mutant; conditions: read-out: IC50; procedure, shortened: as §5
[14] = biological target: Human immunodeficiency virus type 1 reverse transcriptase (Human immunodeficiency virus 1, UniProt Q72547, Y181I); assay: Inhibition of HIV1 reverse transcriptase p66/p51 Y181I mutant; conditions: read-out: IC50; procedure, shortened: as §5
[15] = Cytotoxicity against human HeLa cells assessed as drug level causing microscopically detectable alteration of normal cell morphology after 3 days; format: cell-based
Procedure, shortened: (§6)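 Serial compound dilutions added to confluent HeLa or Vero monolayers. MCC = minimum concentration causing microscopically detectable alteration of cell morphology after 3 days of incubation.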

[16] = Cytotoxicity against african green monkey Vero cells assessed as drug level causing microscopically detectable alteration of normal cell morphology after 3 days; format: cell-based; conditions: chlorocebus sabaeus; procedure, shortened: as §6
Coxsackievirus B4 [17] = assay: Antiviral activity against Coxsackievirus B4 in human HeLa cells assessed as protection against virus-induced cytopathicity; format: functional, organism-based; conditions: Enterovirus B; procedure, shortened: as §1
Coxsackievirus B4 [18] = assay: Antiviral activity against Coxsackievirus B4 in african green monkey Vero cells assessed as protection against virus-induced cytopathicity; format: functional, organism-based; conditions: Enterovirus B; procedure, shortened: as §1
Human respirovirus 3 = assay: Antiviral activity against Parainfluenza virus type 3 in african green monkey Vero cells assessed as protection against virus-induced cytopathicity; format: functional, organism-based; conditions: Human respirovirus 3, Vero; procedure, shortened: as §1
[19] = system: Mammalian orthoreovirus 1; assay: Antiviral activity against Reovirus 1 in african green monkey Vero cells assessed as protection against virus-induced cytopathicity; format: functional, organism-based; conditions: Mammalian orthoreovirus 1, Vero; procedure, shortened: as §1
Sindbis virus = assay: Antiviral activity against Sindbis virus in african green monkey Vero cells assessed as protection against virus-induced cytopathicity; format: functional, organism-based; procedure, shortened: as §1
Punta Toro virus = assay: Antiviral activity against Punta Toro virus in african green monkey Vero cells assessed as protection against virus-induced cytopathicity; format: functional, organism-based; procedure, shortened: as §1
[20] = Cytotoxicity against human HEL cells assessed as drug level causing microscopically detectable alteration of normal cell morphology after 3 days; format: cell-based
Human alphaherpesvirus 1 [21] = assay: Antiviral activity against HSV1 KOS in human HEL cells assessed as protection against virus-induced cytopathicity; format: functional, organism-based; conditions: Human alphaherpesvirus 1, KOS
Human alphaherpesvirus 2 = assay: Antiviral activity against HSV2 G in human HEL cells assessed as protection against virus-induced cytopathicity; format: functional, organism-based; conditions: Human alphaherpesvirus 2, strain G; procedure, shortened: as §1
Vaccinia virus = assay: Antiviral activity against Vaccinia virus Lederle in human HEL cells assessed as protection against virus-induced cytopathicity; format: functional, organism-based; conditions: Orthopoxvirus vaccinia
[22] = system: Vesicular stomatitis virus; assay: Antiviral activity against VSV in human HEL cells assessed as protection against virus-induced cytopathicity; format: functional, organism-based
Human alphaherpesvirus 1 [23] = assay: Antiviral activity against thymidine kinase deficient and acyclovir resistant HSV1 KOS in human HEL cells assessed as protection against virus-induced cytopathicity; format: functional, organism-based; conditions: Human alphaherpesvirus 1, KOS
[24] = Cytotoxicity against MDCK cells assessed as drug level causing microscopically detectable alteration of normal cell morphology; format: cell-based, Canis lupus familiaris; conditions: dog
[25] = Cytotoxicity against MDCK cells by MTS assay; format: cell-based, Canis lupus familiaris; conditions: dog
Influenza A virus [26] = assay: Antiviral activity against influenza H1N1 virus in MDCK cells assessed as reduction of virus-induced cytopathicity by visual cytopathic effect scoring method; format: functional, organism-based
Influenza A virus [27] = assay: Antiviral activity against influenza H1N1 virus in MDCK cells assessed as reduction of virus-induced cytopathicity by MTS method; format: functional, organism-based; conditions: Influenza A virus, H1N1, MDCK
Influenza A virus H3N2 [28] = assay: Antiviral activity against influenza H3N2 virus in MDCK cells assessed as reduction of virus-induced cytopathicity by visual cytopathic effect scoring method; format: functional, organism-based
Influenza A virus H3N2 [29] = assay: Antiviral activity against influenza H3N2 virus in MDCK cells assessed as reduction of virus-induced cytopathicity by MTS method; format: functional, organism-based
Influenza B virus [30] = assay: Antiviral activity against influenza B virus in MDCK cells assessed as reduction of virus-induced cytopathicity by visual cytopathic effect scoring method; format: functional, organism-based
Influenza B virus [31] = assay: Antiviral activity against influenza B virus in MDCK cells assessed as reduction of virus-induced cytopathicity by MTS method; format: functional, organism-based
[32] = Cytotoxicity against feline CRFK cells by MTS assay; format: cell-based, Felis catus; conditions: cat
Feline coronavirus = assay: Antiviral activity against Feline coronavirus in feline […] cells assessed as inhibition of virus-induced cytopathicity; format: functional, organism-based; conditions: Alphacoronavirus 1
Felid alphaherpesvirus 1 = assay: Antiviral activity against Feline herpesvirus in feline […] cells assessed as inhibition of virus-induced cytopathicity; format: functional, organism-based

Cc1cc(C)cc(S(=O)(=O)c2c(C(=O)NCC(N)=O)[nH]c3ccc(Cl)cc23)c1
pEC50 [1]: < 4.00
pEC50 [2]: < 4.00
pEC50 [3]: 8.72
pEC50 [4]: < 4.30
pIC50 (L1210): 3.66
pIC50 [5]: 4.82
pIC50 (CCRF-CEM): 4.04
pIC50 [6]: 8.10
pIC50 [7]: 7.54
pIC50 [8]: 7.13
pIC50 [9]: < 6.00
pIC50 [10]: 6.16
pIC50 [11]: 7.59
pIC50 [12]: 6.79
pIC50 [13]: 6.55
pIC50 [14]: 5.78
MCC at 72 h [15]: 100 µM
MCC at 72 h [16]: > 100 µM
pEC50 (Coxsackievirus B4 [17]): ≤ 4.70
pEC50 (Coxsackievirus B4 [18]): < 4.00
pEC50 (Human respirovirus 3): < 4.00
pEC50 [19]: < 4.00
pEC50 (Sindbis virus): < 4.00
pEC50 (Punta Toro virus): < 4.00
MCC at 72 h [20]: > 100 µM
pEC50 (Human alphaherpesvirus 1 [21]): < 4.00
pEC50 (Human alphaherpesvirus 2): < 4.00
pEC50 (Vaccinia virus): < 4.00
pEC50 [22]: < 4.00
pEC50 (Human alphaherpesvirus 1 [23]): < 4.00
MCC [24]: 20 µM
CC50 [25]: 44.1 µM
pEC50 (Influenza A virus [26]): < 5.40
pEC50 (Influenza A virus [27]): < 5.40
pEC50 (Influenza A virus H3N2 [28]): < 5.40
pEC50 (Influenza A virus H3N2 [29]): < 5.40
pEC50 (Influenza B virus [30]): < 5.40
pEC50 (Influenza B virus [31]): < 5.40
CC50 [32]: > 100000 nM
pEC50 (Feline coronavirus): < 4.00
pEC50 (Felid alphaherpesvirus 1): < 4.00

Cc1cc(C)cc(S(=O)(=O)c2c(C(=O)NCCC(N)=O)[nH]c3ccc(Cl)cc23)c1
pEC50 [1]: < 5.40
pEC50 [2]: < 5.40
pEC50 [3]: 9.00
pEC50 [4]: < 5.00
pIC50 (L1210): 4.59
pIC50 [5]: 5.05
pIC50 (CCRF-CEM): 4.80
pIC50 [6]: 8.15
pIC50 [7]: 7.72
pIC50 [8]: 7.11
pIC50 [9]: < 6.00
pIC50 [10]: ≤ 6.00
pIC50 [11]: 7.57
pIC50 [12]: 6.84
pIC50 [13]: 6.45
pIC50 [14]: 5.30
MCC at 72 h [15]: 20 µM
MCC at 72 h [16]: 100 µM
pEC50 (Coxsackievirus B4 [17]): < 5.40
pEC50 (Coxsackievirus B4 [18]): 4.92
pEC50 (Human respirovirus 3): < 4.70
pEC50 [19]: < 4.70
pEC50 (Sindbis virus): < 4.70
pEC50 (Punta Toro virus): < 4.70
MCC at 72 h [20]: 20 µM
pEC50 (Human alphaherpesvirus 1 [21]): < 5.40
pEC50 (Human alphaherpesvirus 2): < 5.40
pEC50 (Vaccinia virus): < 5.40
pEC50 [22]: < 5.40
pEC50 (Human alphaherpesvirus 1 [23]): < 5.40
MCC [24]: 20 µM
CC50 [25]: 9.7 µM
pEC50 (Influenza A virus [26]): < 5.40
pEC50 (Influenza A virus [27]): < 5.40
pEC50 (Influenza A virus H3N2 [28]): < 5.40
pEC50 (Influenza A virus H3N2 [29]): < 5.40
pEC50 (Influenza B virus [30]): < 5.40
pEC50 (Influenza B virus [31]): < 5.40
CC50 [32]: 1700 nM
pEC50 (Feline coronavirus): < 5.40
pEC50 (Felid alphaherpesvirus 1): < 5.40

Cc1ccnc2c1NC(=O)c1cccnc1N2C1CC1 [NEVIRAPINE]
pIC50 [6]: 7.22
pIC50 [7]: 5.54
pIC50 [8]: 4.96
pIC50 [9]: < 5.00
pIC50 [10]: < 5.00
